A short description of assay [1]: inhibitors of TNFa-induced NFkB p65 translocation, primary screen, imaging, HUVEC, MLSMR starter and 10KST1 sets (AID 438).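 Also: compound added about 3h40 before a 20 min TNFalpha stimulation.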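 As to inhibition: signal is the nuclear over cytoplasmic p65 intensity ratio per well.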 The following applies: HUVEC TNFa-induced p65 nuclear translocation; cell count: measured here: nuclei count (cytotoxicity indicator), at 2.08 µM; inhibition: at 2 µM, stronger effect = higher value, 0% TNFa-plus-vehicle, 100% no-TNFa wells.
The nature of assay [2]: endothelial E-selectin expression blockers – imaging, HUVEC, immunofluorescence, MLSMR starter and 10KST1 sets, primary screen (AID 487;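 active = visually confirmed hit in the image check and inhibition above 20%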;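 as to inhibition: signal is fraction of cell area covered by stained E-selectin grains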;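 as to nuclei count: 100% = median nuclei count of all wells on the same plate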). The following applies: HUVEC TNFalpha-induced E-selectin immunofluorescence imaging, at 2 µM; inhibition: stronger effect = higher value; nuclei count: measured here: cell number, toxicity.
Assay [3] is described as follows: Primary imaging screen for DUSP6 inhibitors that restore phospho-Erk in transfected HeLa cells, chemical complementation (AID 609;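 active = compounds giving at least 50% inhibition in the cell-based MKP-3 phosphatase rescue imaging test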;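 as to inhibition: phospho-Erk level distribution per well compared with pooled transfected vehicle control wells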). The following applies: HeLa MKP-3 transfected, phospho-Erk imaging KS statistic, at 10 µM, cells stimulated with TPA for 15 min.
Assay [4] concerns the target Dual specificity protein phosphatase 6 (Homo sapiens) (UniProt Q16828). The assay is described as above. The following applies: HeLa MKP-3 transfected, phospho-Erk imaging KS statistic; at 10 µM; stronger effect = higher value; cells stimulated with TPA for 15 min.
Assay [5] deals with Voltage-gated potassium channel subunit beta-2 (Rattus norvegicus) (UniProt P62483). The assay is described as follows: inhibitors of rat Kvbeta2 reductase activity – biochemical, NADPH fluorescence, primary screen (AID 622;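 active = fluorescence slope higher than the sample average by over 3 SD, cut at about -0.22 in these data, passing the limit was not always enough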;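 also: slope of raw intensity against log time taken from 70 to 1610 s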). The following applies: recombinant KvBeta, 4-cyanobenzaldehyde reduction, at 10 µM, stronger effect = higher value.
Sequence of Voltage-gated potassium channel subunit beta-2 (Rattus norvegicus) (P62483 whole entry, looked up): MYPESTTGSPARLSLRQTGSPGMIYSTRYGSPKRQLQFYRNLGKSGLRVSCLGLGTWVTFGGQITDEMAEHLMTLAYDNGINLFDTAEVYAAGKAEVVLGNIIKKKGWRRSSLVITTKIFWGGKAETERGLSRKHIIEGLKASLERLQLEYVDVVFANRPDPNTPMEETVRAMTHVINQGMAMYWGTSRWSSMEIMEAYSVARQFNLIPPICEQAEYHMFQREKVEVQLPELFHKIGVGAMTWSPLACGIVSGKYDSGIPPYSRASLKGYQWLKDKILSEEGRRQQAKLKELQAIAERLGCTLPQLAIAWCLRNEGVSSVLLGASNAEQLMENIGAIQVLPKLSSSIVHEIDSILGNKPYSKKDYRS
Assay [6] has the same target. Briefly: enhancers of rat Kvbeta2 NADPH turnover – biochemical, NADPH fluorescence, primary screen (AID 623;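 active = NADPH fluorescence slope more negative than the mean of all samples by about 3 SD, 99.7% confidence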;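 also: fluorescence intensity change per second fitted from 20 to 320 s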). To be noted: Recombinant KvBeta, NADPH fluorescence decrease slope, 10 min; at 10 µM; stronger effect = lower value.
Assay [7] has as its target Alpha-2C adrenergic receptor (Homo sapiens) (UniProt P18825). The assay is described as follows: compounds altering alpha2C-coupled GIRK flux – cell-based, HEK293 alpha2C/GIRK1/2, thallium flux, primary screen (AID 624;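 active = fluorescence slope after compound addition differing from the mean of all screened samples at 99.7% confidence, in either direction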;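 also: slope of fluorescence ratio to pre-addition baseline per second over 15 to 24 s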). To be noted: thallium flux BTC fluorescence, at 10 µM, actives lie on both sides.
The nature of assay [8]: inhibitors of larval lipid processing in zebrafish, primary screen, whole organism, PED6 fluorescence, gall bladder and intestine (AID 686;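 active = a full or partial loss of lipid-probe fluorescence in the fish gall bladder, intestine or both, judged by eye; inactive = no fluorescence loss, or compound toxic to the fish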;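 also: larvae 5 to 7 days old with five fish per well; signal comes from phospholipase A2 cleavage of quenched PED6 carried via bile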). To be noted: Zebrafish larvae PED6 lipid processing, fluorescence scoring; screened at 20 µM (by protocol). The essentials:
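Incubation: overnight exposure of larvae to compound plus PED6 / Test system: live zebrafish larvae aged 5-7 days, whole organism / Amount: 5 larvae per well / Read-out basis: visual per-well fluorescence inhibition score / Signal: visual fluorescence microscopy scoring of gall bladder, gut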

The nature of assay [9]: loss of swimming-algae plug formation – whole organism, Chlamydomonas reinhardtii, WT vs cilia-less mutant, absorbance, 96-well, primary screen (AID 463189;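 active = inhibition at or above 50% relative to wild type and mutant plate controls; inactive = inhibition below 50%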;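 also: 0% = wild type cc124 cells in DMSO and 100% = ciliumless bld1 mutant cells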). To be noted: Chlamydomonas reinhardtii gravitaxis, OD600 absorbance, 2 days; at 10 µM; stronger effect = higher value.
Where [10] appears, read: measured here: cell density z-score.
Setting [11] is: measured here: nuclear c-Myc green intensity z-score.
The mark [12] stands for this setting: measured here: nuclear pErk red intensity z-score, stronger effect = higher value.

From PubChem BioAssay come the findings set out here.

The source made the active and inactive calls.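 The calls were made as follows, unless noted: active = inhibition above 20% together with a positive visual image hit; inconclusive = visual image hit but inhibition not above 20%; inactive = no visual image hit.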

Sequence of Dual specificity protein phosphatase 6 (Homo sapiens) (Q16828 whole entry, looked up): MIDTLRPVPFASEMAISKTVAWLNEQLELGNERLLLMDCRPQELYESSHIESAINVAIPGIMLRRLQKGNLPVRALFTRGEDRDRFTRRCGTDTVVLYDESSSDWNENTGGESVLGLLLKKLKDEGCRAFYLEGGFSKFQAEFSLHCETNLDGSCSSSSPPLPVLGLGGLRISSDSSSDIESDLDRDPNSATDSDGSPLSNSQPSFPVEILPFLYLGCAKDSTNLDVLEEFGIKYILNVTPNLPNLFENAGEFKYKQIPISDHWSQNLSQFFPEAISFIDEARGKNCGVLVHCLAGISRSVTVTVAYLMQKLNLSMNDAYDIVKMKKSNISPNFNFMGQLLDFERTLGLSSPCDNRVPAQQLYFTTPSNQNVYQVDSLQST
Sequence of Alpha-2C adrenergic receptor (Homo sapiens) (P18825 whole entry, looked up): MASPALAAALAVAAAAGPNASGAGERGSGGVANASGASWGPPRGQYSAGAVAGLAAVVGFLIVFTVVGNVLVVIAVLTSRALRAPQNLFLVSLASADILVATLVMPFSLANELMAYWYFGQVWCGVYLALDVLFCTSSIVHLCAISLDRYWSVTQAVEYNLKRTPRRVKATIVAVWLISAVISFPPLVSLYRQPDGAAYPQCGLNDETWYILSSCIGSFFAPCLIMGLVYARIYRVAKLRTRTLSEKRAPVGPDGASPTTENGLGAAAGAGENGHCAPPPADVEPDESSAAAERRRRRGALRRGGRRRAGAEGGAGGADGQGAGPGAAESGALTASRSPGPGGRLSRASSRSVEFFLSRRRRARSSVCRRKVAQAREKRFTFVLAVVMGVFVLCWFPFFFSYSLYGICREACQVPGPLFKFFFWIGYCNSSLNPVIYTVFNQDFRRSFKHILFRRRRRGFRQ

For `COc1cccc(C2=CC(c3ccccc3)n3ncnc3N2)c1` (stereo not given), the cell count in assay [1] turned out to be 565. Besides, the inhibition in assay [1] is 3.2% (inactive); in assay [2], 36.2% (inactive); in [4], -8.76% (inactive); in [9] it was 10.9% (inactive). In addition, in assay [2], the nuclei count stood at 163%. The values for the z-score in assay [3] (setting [10]), in assay [3] (setting [11]) and in [3] (setting [12]) were -0.222, -0.0591 and 0.0878, respectively. Further, in [5], the fluorescence slope was -0.0434 (active). The NADPH fluorescence slope in [6] is -2e-07 (inactive). The slope in assay [7] is 0.00478 (inactive). Further, in [8], the molecule was classed as inactive.
In the case of `CC(C)N1CC=C2C(C#N)=C(N)C(C#N)(C#N)C(c3ccccc3)C2C1` (stereo not given), the cell count in assay [1] amounted to 535. The inhibition in assay [1] was -3.2% (inactive); in [2], -126% (inactive); in assay [4], 68.6% (inactive); in assay [9] it was 11.1% (inactive). For the same molecule, in [2], the nuclei count amounted to 218%. For the same molecule, the z-score in assay [3] (setting [10]) worked out at 0.674; in assay [3] (setting [11]), 3.57; in assay [3] (setting [12]) it was 1.58. Moreover, the fluorescence slope in assay [5] is -0.366 (inactive). Also, the NADPH fluorescence slope in assay [6] is -2.3e-05 (inactive). The slope in assay [7] is 0.000192 (inactive). Moreover, the molecule was classed as inactive in assay [8].
Turning to `COC(=O)c1ccc(-c2sc3nc(N4CCOCC4)c4c(c3c2N)CC(C)(C)OC4)o1`, the cell count in assay [1] turned out to be 595. Besides, the inhibition in assay [1] is -19.5% (inactive); in assay [2] it was -62.4% (inactive); in [4] it was -0.624% (inactive); in assay [9], -4.84% (inactive). Also, the nuclei count in assay [2] came to 153%. Besides, the z-score in assay [3] (setting [10]) was -1.25; in [3] (setting [11]), 1.71; in [3] (setting [12]), 2.19. For the same molecule, the fluorescence slope in assay [5] is -0.16 (inactive). In addition, the NADPH fluorescence slope in assay [6] is -2.4e-05 (inactive). In addition, the slope in [7] is 0.00678 (inactive). In [8], the molecule was classed as inactive.
For the molecule `COc1ccccc1N(O)C1CC(=O)N(c2ccc(F)cc2)C1=O` (stereo not given), the cell count in assay [1] worked out at 304. Also, the inhibition in [1] is -7.6% (inactive); in [2], -18.5% (inactive); in assay [4] it was 13.4% (inactive); in [9] it was -1.02% (inactive). The same molecule registered a nuclei count in assay [2] of 92%. Moreover, the z-score was -1.81 in [3] (setting [10]), 1.54 in [3] (setting [11]) and 0.452 in assay [3] (setting [12]). In addition, in assay [5], the fluorescence slope was -0.46 (inactive). In addition, the NADPH fluorescence slope in assay [6] was -0.000168 (inactive). Further, the slope in assay [7] was 0.00806 (inactive). The molecule was classed as inactive in assay [8].
For the molecule `O=C(C1=C(O)C(=O)N(CCCN2CCOCC2)C1c1ccccn1)c1cccs1` (stereo not given), in [1], the cell count turned out to be 506. The inhibition was -11.2% (inactive) in [1], -117% (inactive) in [2], -3.5% (inactive) in assay [4] and -6.32% (inactive) in assay [9]. The nuclei count in assay [2] was found to be 136%. The z-score is -1.2 in [3] (setting [10]), -0.158 in assay [3] (setting [11]) and 2.08 in assay [3] (setting [12]). In assay [5], the fluorescence slope was -0.495 (inactive). The NADPH fluorescence slope in assay [6] is -5.5e-05 (inactive). Further, in assay [7], the slope was 0.00674 (inactive). The result in [8] was inactive.
On to `CSc1nc(N2CCCC2)c2c(c1C#N)CC(C)(C)OC2`, for which the cell count in assay [1] is 568. Besides, the inhibition was -4.5% (inactive) in assay [1], -28.5% (inactive) in assay [2], 5.65% (inactive) in [4] and 10.3% (inactive) in assay [9]. In addition, the nuclei count in assay [2] was found to be 171%. Also, the z-score is 0.89 in [3] (setting [10]), -1.74 in assay [3] (setting [11]) and 0.374 in assay [3] (setting [12]). Further, the fluorescence slope in assay [5] is -0.314 (inactive). Besides, in assay [6], the NADPH fluorescence slope is 8.2e-06 (inactive). Also, the slope in assay [7] was 0.00565 (inactive). The call in [8] was inactive.
`CCOC(=O)c1[nH]c2cc3c(cc2c1NC(=O)CN1CCCCC1C)OCO3` (stereo not given): the cell count in [1] worked out at 588. The inhibition in assay [1] is -1.8% (inactive); in [2], 46.2% (inactive); in assay [4] it was -10.5% (inactive); in [9], -2.82% (inactive). Moreover, the nuclei count in [2] stood at 167%. Further, the figures for the z-score in assay [3] (setting [10]), in [3] (setting [11]) and in assay [3] (setting [12]) were 0.894, -1.11 and -0.403, respectively. The fluorescence slope in [5] was -0.229 (inactive). Moreover, the NADPH fluorescence slope in assay [6] was -2e-05 (inactive). Also, the slope in assay [7] was 0.00474 (inactive). Besides, the call in [8] was inactive.
As to `CCCCn1c2nc3ccccc3nc2c2c(=O)n(CC(C)C)cnc21`, the cell count in [1] was found to be 391. In addition, the inhibition in assay [1] was 2.5% (inactive); in assay [2], 21.4% (inactive); in [4], 17.4% (inactive); in assay [9], 33.2% (inactive). The molecule further displayed a nuclei count in [2] of 141%. The figures for the z-score in [3] (setting [10]), in [3] (setting [11]) and in assay [3] (setting [12]) were 0.699, 0.544 and -0.343, respectively. Also, in [5], the fluorescence slope is -0.436 (inactive). The NADPH fluorescence slope in assay [6] was -9.3e-05 (inactive). Moreover, in assay [7], the slope was 0.00687 (inactive). In addition, the outcome in assay [8] was inactive.
Consider `COCc1cc(=O)[nH]c(Nc2nc3ccc(C)cc3o2)n1`, for which the cell count in assay [1] was 568. Besides, the inhibition in assay [1] is -19% (inactive); in assay [2] it was -52.2% (inactive); in assay [4], -3.97% (inactive); in assay [9], 2.95% (inactive). Further, the nuclei count in [2] was found to be 156%. The figures for the z-score in assay [3] (setting [10]), in [3] (setting [11]) and in assay [3] (setting [12]) were 0.289, 0.499 and -0.0408, respectively. Also, the fluorescence slope in assay [5] is -0.463 (inactive). Also, in assay [6], the NADPH fluorescence slope is -4.8e-05 (inactive). Further, in assay [7], the slope is 0.00626 (inactive). In addition, in assay [8], the call was inactive.
As for `CCCCn1c(O)c(C=NCCCN(C)C)c(=O)[nH]c1=O`, in assay [1], the cell count amounted to 445. Also, the inhibition in assay [1] is 4.1% (inactive); in [2], -38.4% (inactive); in assay [4] it was 4.25% (inactive); in assay [9], 10.3% (inactive). For the same molecule, the nuclei count in assay [2] stood at 117%. In addition, the z-score in [3] (setting [10]) was 1.16; in assay [3] (setting [11]) it was -1.01; in [3] (setting [12]) it was -0.649. Besides, the fluorescence slope in assay [5] was -0.44 (inactive). Also, the NADPH fluorescence slope in assay [6] was 2.3e-06 (inactive). For the same molecule, the slope in assay [7] was 0.0074 (inactive). Moreover, the molecule was called inactive in assay [8].

Broadly, the inhibition is the change of the read-out against control, counted positive when it falls.
